Measurements: ChEMBL document CHEMBL1145520, “RAS-RAF-MEK-dependent oxidative cell death involving voltage-dependent anion channels” (Nature, 2007)
The source made the active and inactive calls. The calls are words filed in the database; no cut-off is given here.

Tests used:
[1] = molecular target: T1, Mitogen-activated protein kinase; ERK1/ERK2 (Homo sapiens) (UniProt P27361+P28482); test: Effect on ERK1/2 phosphorylation in human A673 cells by Western blot; format: cell-based
Method in brief: (§1)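 Washed cells were lysed in pH 7.4 HEPES buffer containing orthovanadate, NaF, pyrophosphate, β-glycerophosphate and protease inhibitors. Lysates were run on SDS-PAGE, transferred to PVDF and blocked 1 h at room temperature. Blots were probed with a multiplex phospho-signalling antibody cocktail and read by infrared fluorescence scanning.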

HT-1080 [2] = test: Induction of cell death in human HT1080 cells in presence of PD-98059 by trypan blue exclusion method; format: functional, cell-based
BJ [3] = test: Induction of pro-caspase 3 cleavage in human BJ cells expressing TERT, LT, ST and RAS G12V mutant genes; format: functional, cell-based
Method in brief: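 Cells either untreated, given staurosporine, or given erastin for 6–10 h, then lysed in HEPES pH 7.4 buffer with phosphatase and protease inhibitors. Lysates run on SDS-PAGE, blotted to PVDF, probed with antibodies detecting active caspase-3, with actin as loading control. Bands read on infrared imager.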

BJ [4] = test: Induction of cell death in human BJ cells expressing TERT, LT, ST and RAS G12V mutant genes cells at 9 uM; format: functional, cell-based
BJ [5] = test: Prevention of induction of cell death in human BJ cells expressing TERT, LT, ST and RAS G12V mutant genes cells after 24 hrs in presence of alpha-tocopherol; format: functional, cell-based
Method in brief: (§2)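 BJ-TERT/LT/ST/RASV12 cells treated 24 h with erastin across roughly 1–2.5 µM, together with DMSO or an antioxidant (α-tocopherol, BHT or β-carotene). Viability read afterwards.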

BJ [6] = test: Prevention of induction of cell death in human BJ cells expressing TERT, LT, ST and RAS G12V mutant genes cells after 24 hrs in presence of beta-carotene; format: functional, cell-based; method in brief: as §2
BJ [7] = test: Increase in intracellular oxidative species in human BJ cells expressing TERT, LT, ST and RAS G12V mutant genes cells at 4.6 uM; format: functional, cell-based
Method in brief: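 Cells seeded at 3 × 10^5 per 60 mm dish were grown overnight, then exposed to 4.6 erastin for 2–12 h; H2O2 for 5 min served as positive control. Cells were loaded with H2DCF-DA for 10 min, trypsinized, PBS-washed and stained with propidium iodide. Read-out was flow cytometry as percent of cells with DCF fluorescence in gate M1; n = 2.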

HT-1080 [8] = test: Suppression of induction of cell death in human HT1080 cells at […] by Alamar Blue assay in presence of glutathione; format: functional, cell-based
HT-1080 [9] = test: Suppression of induction of cell death in human HT1080 cells at […] by Alamar Blue assay in presence of butylated hydroxytoluene; format: functional, cell-based
HT-1080 [10] = test: Suppression of induction of cell death in human HT1080 cells at […] by Alamar Blue assay in presence of in presence of alpha-tocopherol; format: functional, cell-based
A673 = test: Induction of PARP1 cleavage in human A673 cells; format: functional, cell-based
Method in brief: (§3)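 Cells were left untreated or given staurosporine or erastin for 6 or 8 h. Lysates were analysed by western blot for full-length and cleaved PARP1, with actin as loading control.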

HT-1080 [11] = test: Induction of PARP1 cleavage in human HT1080 cells; format: functional, cell-based; method in brief: as §3
BJ [12] = test: Induction of PARP1 cleavage in human BJ cells expressing TERT, LT, ST and RAS G12V mutant genes cells after 14 hrs; format: functional, cell-based
Method in brief: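 BJ-TERT/LT/ST/RASV12 cells (3 × 10^6 per dish) were incubated overnight at 37 °C, 5% CO2, then given erastin for 6–26 h. Untreated cells and staurosporine (6 h) or camptothecin (18 h) served as comparators. Full-length and cleaved PARP1 were detected by western blot.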

BJ [13] = test: Induction of cell death in TERT expressing human BJ cells; format: functional, cell-based
[14] = Induction of cell death in human EWS502 cells; format: functional, cell-based
[15] = molecular target: T1, Mitogen-activated protein kinase; ERK1/ERK2 (Homo sapiens); test: Effect on ERK1/2 phosphorylation in TERT expressing human BJ cells by Western blot; format: cell-based; method in brief: as §1
[16] = molecular target: T1, Mitogen-activated protein kinase; ERK1/ERK2 (Homo sapiens); test: Effect on ERK1/2 phosphorylation in human EWS502 cells by Western blot; format: cell-based; method in brief: as §1
[17] = molecular target: T1, Mitogen-activated protein kinase; ERK1/ERK2 (Homo sapiens); test: Effect on ERK1/2 phosphorylation in human HL60 cells by Western blot; format: cell-based; details: HL-60; method in brief: as §1
[18] = molecular target: T1, Mitogen-activated protein kinase; ERK1/ERK2 (Homo sapiens); test: Effect on ERK1/2 phosphorylation in human HT1080 cells by Western blot; format: cell-based; details: HT-1080; method in brief: as §1
[19] = molecular target: T1, Mitogen-activated protein kinase; ERK1/ERK2 (Homo sapiens); test: Effect on ERK1/2 phosphorylation in human SW872 cells by Western blot; format: cell-based; method in brief: as §1
[20] = molecular target: T1, Mitogen-activated protein kinase; ERK1/ERK2 (Homo sapiens); test: Effect on ERK1/2 phosphorylation in human U937 cells by Western blot; format: cell-based; details: U-937; method in brief: as §1
SJSA-1 = test: Induction of cell death in human SJSA1 cells; format: functional, cell-based
HeLa = test: Induction of cell death in human HeLa cells; format: functional, cell-based
[21] = Induction of cell death in human Hs925.T cells; format: functional, cell-based
[22] = Induction of cell death in human SKUT cells; format: functional, cell-based
[23] = Induction of cell death in human MX2 cells; format: functional, cell-based
C-33-A = test: Induction of cell death in human C33A cells; format: functional, cell-based
SW982 = test: Induction of cell death in human SW982 cells; format: functional
BJ [24] = test: Induction of cell death in human BJ cells expressing TERT, LT, ST and RAS G12V mutant genes at 13 uM; format: functional
BJ [25] = test: Induction of cell death in human BJ cells expressing TERT, LT, ST and RAS G12V mutant genes in presence of U0126 by trypan blue exclusion method; format: functional, cell-based
Method in brief: (§4)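 BJ-TERT/LT/ST/RASV12 cells were co-treated for 48 h with 1.5 µM erastin plus 20 µM U0126, 10 µM MEK inhibitor I or 50 µM MEK1/2 inhibitor. Viability was measured by automated Trypan blue exclusion of trypsinized cells resuspended in growth medium; n = 2 or 3.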

HT-1080 [26] = test: Induction of cell death in human HT1080 cells in presence of U0126 by trypan blue exclusion method; format: functional, cell-based
BJ [27] = test: Induction of cell death in human BJ cells expressing TERT, LT, ST and RAS G12V mutant genes in presence of MEK inhibitor by trypan blue exclusion method; format: functional, cell-based; method in brief: as §4
HT-1080 [28] = test: Induction of cell death in human HT1080 cells in presence of MEK inhibitor by trypan blue exclusion method; format: functional, cell-based
BJ [29] = test: Induction of cell death in human BJ cells expressing TERT, LT, ST and RAS G12V mutant genes cells in presence of MEK 1/2 inhibitor by trypan blue exclusion method; format: functional, cell-based; method in brief: as §4
HT-1080 [30] = test: Induction of cell death in human HT1080 cells; format: functional, cell-based
SK-ES1 = test: Induction of cell death in human SK-ES-1 cells; format: functional, cell-based
SK-N-MC = test: Induction of cell death in human SK-N-MC cells; format: functional, cell-based
[31] = Induction of cell death in human TC71 cells; format: functional, cell-based

T1 sequence (P27361 whole entry, looked up): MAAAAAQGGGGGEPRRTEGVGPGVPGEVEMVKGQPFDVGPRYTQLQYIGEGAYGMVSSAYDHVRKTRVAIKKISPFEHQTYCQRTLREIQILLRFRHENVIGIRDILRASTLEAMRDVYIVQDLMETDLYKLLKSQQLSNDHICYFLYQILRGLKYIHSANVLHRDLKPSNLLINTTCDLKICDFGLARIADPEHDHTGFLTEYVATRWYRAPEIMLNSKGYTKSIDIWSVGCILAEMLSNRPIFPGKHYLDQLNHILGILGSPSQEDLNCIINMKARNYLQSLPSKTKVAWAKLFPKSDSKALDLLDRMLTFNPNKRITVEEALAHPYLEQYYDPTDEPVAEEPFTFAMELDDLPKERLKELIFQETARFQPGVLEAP
T1 sequence (P28482 whole entry, looked up): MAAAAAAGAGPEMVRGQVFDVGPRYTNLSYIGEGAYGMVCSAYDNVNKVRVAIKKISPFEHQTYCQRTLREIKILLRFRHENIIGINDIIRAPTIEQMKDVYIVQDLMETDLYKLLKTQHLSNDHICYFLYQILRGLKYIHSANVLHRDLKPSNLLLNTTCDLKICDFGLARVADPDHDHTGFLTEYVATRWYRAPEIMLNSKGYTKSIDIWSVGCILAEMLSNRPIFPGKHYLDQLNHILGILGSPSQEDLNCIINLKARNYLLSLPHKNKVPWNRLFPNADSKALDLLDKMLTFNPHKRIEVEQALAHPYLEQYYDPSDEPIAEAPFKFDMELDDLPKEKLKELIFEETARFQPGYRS

CCOc1ccccc1-n1c(C(C)N2CCN(C(=O)COc3ccc(Cl)cc3)CC2)nc2ccccc2c1=O (stereo not given) [ERASTIN]
Activity [1]: 0.66 a.u. | IC50 (HT-1080 [2]): 1 µM | Activity (BJ [3]): inactive | Activity (BJ [4]): Active | Activity (BJ [5]): Active | Activity (BJ [6]): Active | Activity (BJ [7]): Active | Activity (HT-1080 [8]): Active | Activity (HT-1080 [9]): Active | Activity (HT-1080 [10]): Active | Activity (A673): inactive | Activity (HT-1080 [11]): inactive | Activity (BJ [12]): inactive | Activity (BJ [13]): 22% | EC50 (BJ [13]; Homo sapiens, BJ): 10 µM | Activity [14]: 42% | EC50 ([14]; Homo sapiens, EWS502): 10 µM | Activity [15]: 0.09 a.u. | Activity [16]: 0.12 a.u. | Activity [17]: 0.1 a.u. | Activity [18]: 0.53 a.u. | Activity [19]: 0.12 a.u. | Activity [20]: 0.27 a.u. | Activity (SJSA-1): 100% | EC50 (SJSA-1; Homo sapiens, SJSA-1): 12 µM | Activity (HeLa): 94% | EC50 (HeLa; Homo sapiens, HeLa): 0.6 µM | Activity [21]: 83% | EC50 ([21]; Homo sapiens): 17 µM | Activity [22]: 73% | EC50 ([22]; Homo sapiens, SKUT): 4 µM | Activity [23]: 71% | EC50 ([23]; Homo sapiens, MX2): 18 µM | Activity (C-33-A): 21% | EC50 (C-33-A; Homo sapiens, C-33-A): 0.6 µM | Activity (SW982): 0% | Activity (BJ [24]): 100% | IC50 (BJ [25]): 31.2 µM | IC50 (HT-1080 [26]): 3.4 µM | IC50 (BJ [27]): 2.6 µM | IC50 (HT-1080 [28]): 2.5 µM | IC50 (BJ [29]): 2 µM | Activity (HT-1080 [30]): 98% | EC50 (HT-1080 [30]; Homo sapiens, HT-1080): 2 µM | Activity (SK-ES1): 96% | EC50 (SK-ES1; Homo sapiens, SK-ES1): 7 µM | Activity (SK-N-MC): 95% | EC50 (SK-N-MC; Homo sapiens, SK-N-MC): 10 µM | Activity [31]: 92% | EC50 ([31]; Homo sapiens, TC-71): 10 µM
